Legend:
[1] = tested on: EGFP and luciferase mRNA; test: Gel retardation assay, vector-mRNA binding; conditions: agarose gel electrophoresis
Method in brief: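 Test compounds (peptide vectors, with or without PEG) mixed with EGFP or luciferase mRNA at 0.5:1 to 15:1 (w/w) to form self-assemblies. Run on agarose gel in 1× TAE at 140 V for 40 min. Stained with GelRed and imaged under UV. Unbound mRNA served as control. Complete binding was taken as loss of the free mRNA band.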

[2] = tested on: A549 cells; test: MTT cytotoxicity assay on A549 cells; assay type: cell-based, human; conditions: peptide alone at 50 and 25 μg/mL, 24 h, n = 3
Method in brief: (§1)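 Peptide vectors, PEGylated or not, were added alone at a series of concentrations to A549 or HepG2 cells, followed by MTT read-out. Viability (%) was calculated from absorbance of treated cells relative to untreated cells. Data given as mean ± SEM (n = 3) and compared by one-way ANOVA with Tukey's post-hoc test.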

[3] = tested on: HepG2 cells; test: MTT cytotoxicity assay on HepG2 cells; assay type: cell-based, human; conditions: peptide alone at 50 and 25 μg/mL, 24 h, n = 3
Method in brief: as §1

(PEG24)-KKALLAHALHLLA LLALHLAHALKKA-NH2 [PEG24LA, PEG24-LAH4-L1]
mRNA affinity compared with non-PEGylated LA peptide [1]: comparable
cytotoxicity of peptide compared with non-PEGylated LA peptide [2]: significantly lower
cytotoxicity of peptide compared with non-PEGylated LA peptide [3]: significantly lower

From PMC10281356 (Drug Delivery, 2023)
